These results are taken from ChEMBL document CHEMBL3120055, “HPLC-based activity profiling for GABAA receptor modulators in Adenocarpus cincinnatus” (J Nat Prod, 2014).

The nature of experiment [1]: Positive allosteric modulation of rat alpha1beta2gamma2S GABAA receptor expressed in Xenopus laevis oocytes assessed as potentiation of GABA-induced chloride current by two-microelectrode voltage clamp electrophysiology. Type of experiment: cell-based. The essentials:
(§1)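 Rat α1β2γ2s cRNAs (1:1:10) were injected into collagenase-treated Xenopus oocytes, which were kept at 18 °C in ND96 and recorded on days 1–5. Two-electrode clamp was held at −70 mV in bath containing 90 mM NaCl and 5 mM HEPES, pH 7.4. Compound at 0.1–300 μM was co-applied with GABA EC5–10 by fast perfusion, with 1% DMSO final. Enhancement is I(GABA+Comp)/IGABA − 1, given as mean ± SE from four oocytes across three batches.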

The species named for experiment [2] is Rattus norvegicus. Put plainly: Positive allosteric modulation of rat alpha1beta2gamma2S GABAA receptor expressed in Xenopus laevis oocytes assessed as potentiation of GABA-induced chloride current at 300 uM by two-microelectrode voltage clamp electrophysiology. The format is cell-based. The essentials: as §1
Experiment [3] is filed under the species Rattus norvegicus. Put plainly: Agonist activity at rat alpha1beta2gamma2S GABAA receptor expressed in Xenopus laevis oocytes assessed as direct activation of chloride current in absence of GABA at 0.1 to 30 uM by two-microelectrode voltage clamp electrophysiology.
Experiment [4] is filed under the species Rattus norvegicus. Put plainly: Positive allosteric modulation of rat alpha1beta2gamma2S GABAA receptor expressed in Xenopus laevis oocytes assessed as potentiation of GABA-induced chloride current at 100 uM by two-microelectrode voltage clamp electrophysiology relative to control. The format is cell-based.
For experiment [5], the species on record is Rattus norvegicus. Put plainly: Positive allosteric modulation of rat alpha1beta2gamma2S GABAA receptor expressed in Xenopus laevis oocytes assessed as potentiation of GABA-induced chloride current by two-microelectrode voltage clamp electrophysiology relative to control. Type of experiment: cell-based. The essentials: as §1
The species named for experiment [6] is Rattus norvegicus. Put plainly: Positive allosteric modulation of rat alpha1beta2gamma2S GABAA receptor expressed in Xenopus laevis oocytes assessed as potentiation of GABA-induced chloride current at 1 uM by two-microelectrode voltage clamp electrophysiology relative to control. The format is cell-based. The essentials:
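Rat α1β2γ2s cRNAs (1:1:10) injected into collagenase-defolliculated oocytes, kept at 18 °C in ND96 with penicillin-streptomycin, and recorded on days 1–5. Test agent applied by fast perfusion with GABA EC5–10 in 1% DMSO final. Enhancement = I(GABA+Comp)/IGABA − 1.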

Molecules are shown by their SMILES. The source made the active and inactive calls. The rule behind the calls is not given here.

As usually defined, the EC50 is the concentration at which the effect is half-maximal. In general, Emax refers to the maximal effect, on the per cent scale that the assay sets. As to `CC(C)(O)CCc1cc2c(cc1O)O[C@H]1c3ccc(O)cc3OC[C@@H]21`, in experiment [1], the EC50 was 8.6 µM. The result in experiment [2] and in experiment [3] was inactive. For the same molecule, in experiment [4], the %max was 489%. Moreover, in experiment [5], the Emax came out at 640%.

`CC(C)=CCc1cc2c(c(CC=C(C)C)c1O)O[C@H](c1ccc(O)cc1)[C@@H](O)C2=O`: in experiment [4], the %max was determined as 287%.

Take `CC1(C)C=Cc2cc3c(cc2O1)O[C@H]1c2ccc(O)cc2OC[C@@H]31` [ISONEORAUTENOL]: the half-maximal effective concentration (EC50) in experiment [1] came out at 40.7 µM. Moreover, the result in experiment [2] and in experiment [3] was inactive. Besides, in experiment [4], the %max stood at 388%. Moreover, the Emax in experiment [5] is 771%.

Take `CC(C)=CCc1c(O)ccc2c(=O)c(-c3ccc(O)cc3)coc12`: the %max in experiment [4] came to 192%.

As for `CO[C@H](Cc1ccccc1)C(=O)c1ccc(O)cc1O`, the %max in experiment [4] came out at 88.8%.

On to `CC(C)=CCc1c(O)ccc2c1OCC(c1ccc(O)cc1O)C2=O` (stereo unspecified), for which the %max in experiment [4] worked out at 361%.

On to `Oc1ccc2c(c1)OC[C@H]1c3cc4c(cc3O[C@@H]21)OCO4`, for which the %max in experiment [4] was 238%.

Turning to `CC(C)=CCc1cc2c(cc1O)O[C@H]1c3ccc(O)c(O)c3OC[C@@H]21`, the EC50 in experiment [1] stood at 18.8 µM. Also, the outcome in experiment [2] and in experiment [3] was inactive. Moreover, the %max in experiment [4] turned out to be 454%. Moreover, in experiment [5], the Emax worked out at 491%.

Turning to `CC(C)=CCc1c(O)c(CCC(C)(C)O)cc2c1O[C@H](c1ccc(O)cc1)[C@@H](O)C2=O`, the %max in experiment [4] was -26%.

With `O=C1c2ccc(O)cc2O[C@H](c2ccccc2)[C@H]1O`, the %max in experiment [4] is 11.7%.

For the molecule `CO/C(=C\c1ccccc1)C(=O)c1ccc(O)cc1O`, in experiment [4], the %max worked out at 228%.

For the molecule `CC(C)=CCc1c(O)ccc2c1O[C@H](c1ccc(O)cc1)[C@@H](O)C2=O`, the %max in experiment [4] is 272%.

On to `CC(C)=CCc1c(O)ccc2c(=O)c(-c3ccc(O)cc3O)coc12`, for which the EC50 in experiment [1] stood at 2.8 µM. Moreover, the result in experiment [3] was inactive. The %max in experiment [4] was 560%. For the same molecule, in experiment [5], the Emax was found to be 553%.

Take `CC(C)=CCc1cc2c(cc1O)OCC(c1ccc(O)cc1O)C2=O` (stereo unspecified): in experiment [4], the %max turned out to be 199%.

As for `Oc1ccc2c(c1)OC[C@H]1c3cc4ccoc4cc3O[C@@H]21`, in experiment [4], the %max came out at 213%.

Consider `CN1C(=O)CN=C(c2ccccc2)c2cc(Cl)ccc21`, for which, in experiment [6], the Activity amounted to 231%.
